Screens as filed in PubChem.
MC4R ag barr: MC4R agonists recruiting beta-arrestin, primary screen, cell-based, luminescence, agonist arm of biased-ligand search; Melanocortin receptor 4 (Homo sapiens), P32245; U2OS MC4R beta-arrestin complementation; percent of melanotan II response, DMSO zero; activation, % at 8.9 µM; 360,000 tested, 0.98% active; AID 540308, 2011;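 active means activation above a per-plate cutoff, the mean activation of sample wells on that plate plus 3 SD, cut at about 8% in these data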
Target sequence (P32245 whole entry, looked up): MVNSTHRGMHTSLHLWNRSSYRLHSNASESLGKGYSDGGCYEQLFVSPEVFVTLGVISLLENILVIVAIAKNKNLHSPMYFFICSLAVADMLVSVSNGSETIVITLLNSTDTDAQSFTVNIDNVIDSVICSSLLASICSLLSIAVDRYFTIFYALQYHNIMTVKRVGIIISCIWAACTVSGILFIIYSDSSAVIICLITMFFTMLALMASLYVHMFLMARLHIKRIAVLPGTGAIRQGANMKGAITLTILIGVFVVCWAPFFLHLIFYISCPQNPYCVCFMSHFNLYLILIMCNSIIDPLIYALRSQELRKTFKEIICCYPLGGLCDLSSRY
MsrA act: bovine MsrA enzyme activators, primary screen, biochemical, absorbance, HTS; Methionine sulfoxide reductase A (Bos taurus); AID 602163, 2012; 360,000 tested, 0.3% active; activation, % at 10.6 µM; purified bovine MsrA, absorbance read-out; in the data active means activation above about 7.5%;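 further: 0% = vehicle and 100% = reference activator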
MsrA inh: bovine MsrA enzyme inhibitors, primary screen, biochemical, absorbance, HTS; Methionine sulfoxide reductase A (Bos taurus); purified bovine MsrA, absorbance read-out; inhibition, % at 15.5 µM; 360,000 tested, 0.75% active; AID 651718, 2012;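 further: 0% = vehicle wells with enzyme and 100% = reference inhibitor wells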
MC4R antagonist: MC4R antagonists of cAMP signaling, primary screen, cell-based, TR-FRET, antagonist arm of biased-ligand search; AID 540295, 2011; MC4R-expressing cells, MTII-stimulated cAMP, LANCE TR-FRET; inhibition, % at 6.5 µM; 360,000 tested, 0.48% active;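 active means inhibition above its plate's cutoff, the mean of tested wells on that plate plus 3 SD, cut at about 29% in these data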;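 further: 0% = Melanotan II alone and 100% = Melanotan II plus saturating MCL0020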
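Assay system: U2OS cells stably expressing human melanocortin 4 receptor (MC4R) / Dosing: 6.5 µM / Timing: compound 30 min, challenge 1 h, detection 1 h / Measured by: Eu-cAMP/anti-cAMP TR-FRET, emission 671 nm / Replicates: singlicate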
MsrA inh confirm: bovine MsrA inhibitors, retest, confirmation, biochemical, absorbance, HTS | 2,300 tested, 41% active | inhibition, % at 15.5 µM | shares compounds with MsrA inh | AID 651822, 2012 | purified bovine MsrA, absorbance read-out;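 further: coupled to thioredoxin reductase with NADPH and selenocystamine and DMSO as substrate; 0% = vehicle only and 100% = full effect of reference inhibitor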
Starred values were filed as active, the others as inactive; / = no result shown. Only some compounds are listed: those with a hit (about 2.3% of all), similar ones and a draw of the others. Unless noted, no stated cut-off is given here; in the data, active means inhibition above about 4.5%; inactive means the rest.

SMILES	MC4R ag barr	MsrA act	MsrA inh	MC4R antagonist	MsrA inh confirm
O=C(NCc1ccccc1)c1ccc(=O)oc1	1	-11	7.5*	4	6.2*
O=C(CN1CCCCCC1)Nc1ccc([N+](=O)[O-])cc1Br	5	-6	4.8*	9	7.2*
Cc1ccccc1NC(=S)N(CCCN1CCCCC1)Cc1ccco1	-1	-5	-1	-2	/
O=S1(=O)N=C(N/N=C/C=C/c2ccccc2)c2ccccc21	-1	-8	6.8*	-7	6.2*
COc1cccc(NC(=O)C2CC2(c2cccc(OC)c2)c2cccc(OC)c2)c1 (stereo unspecified)	-1	-3	0	11	/
COc1cc(OC)cc(C(=O)Nc2ccccc2NC(C)=O)c1	-2	-3	2	2	/
CC(=O)COc1ccc2c(-c3ccccc3)cc(=O)oc2c1C	1	-11	19*	-5	22*
COc1ccc(-n2nnnc2SCC(=O)c2cccc(OC)c2)cc1	1	-1	2	20	/
Cc1occc1C(=O)N/N=C/C=C/c1ccccc1	-2	-6	5.5*	0	5.1*
CN1CCN(C2Cc3cc(Cl)ccc3Sc3cc(F)ccc32)CC1 (stereo unspecified)	5	1	-3	9	/
COc1cccc(C=Nc2ccc(N3CCOCC3)cc2)c1O	1	0	0	3	/
Cc1ccc(-c2noc(C3CCCN(C(=O)c4ccccc4Br)C3)n2)cc1 (stereo unspecified)	-2	-4	-1	5	/
CCOC(=O)c1cnc(SC)nc1Sc1ccccc1Cl	2	-5	8.2*	6	3
COc1ccc(/C=C(/NC(=O)c2ccccc2)c2nc3ccccc3[nH]2)cc1OC	-1	-7	6.5*	-8	4
N#C/C(=C(/O)CN1C(=O)c2ccccc2C1=O)c1nc2ccccc2[nH]1	-2	-4	2	-2	/
CC1(C)C=C(c2ccc(C=O)s2)CC(C)(C)N1C=O	1	-10	4.8*	5	3
O=C(/C=C/c1c(Cl)nc2ccccn12)N1CCCCC1	-1	-4	7.8*	5	4
Cc1ccc(/C=C(\C#N)C(=O)NCC2CCCO2)o1 (stereo unspecified)	-2	-10	5.2*	1	4.6*
O=[N+]([O-])c1ccc(Nc2ccccc2O)c([N+](=O)[O-])c1	-2	-4	5.7*	-3	7.2*
Cc1ccc2nc(-c3ccc(SCC(=O)O)nc3)[nH]c2c1	0	-13	8.9*	2	4.7*
Cc1ccccc1NC(=O)C1(C)Cc2ccccc2C(=O)O1 (stereo unspecified)	-1	-6	0	3	/
COc1cc(/C=N/Nc2cc(C)nc(NS(=O)(=O)c3ccccc3)n2)ccc1O	1	-7	7.4*	20	6.9*
S=C(NCCN1CCOCC1)N/N=C/c1cccs1	-1	-5	4	-4	/
COc1cc(-c2ccc(Nc3ccccc3C(=O)O)c(OC)c2)ccc1Nc1ccccc1C(=O)O	0	-7	4.9*	5	5.3*
O=C(/C=C/c1ccc2c(c1)OCO2)c1cccnc1	2	-7	2	12	/
SMILES	MC4R ag barr	MsrA act	MsrA inh	MC4R antagonist	MsrA inh confirm
COc1cc(C(C#N)N2N=C(c3ccccc3)CC2c2ccccc2)ccc1O (stereo unspecified)	-2	-4	4.7*	3	1
S=c1nccc(-c2ccc3c(c2)CCO3)[nH]1	0	-6	5.6*	2	3
O=C(NCCO)C(c1ccccc1)c1ccccc1	-2	-1	-1	-1	/
O=c1cccc(-c2ccc3ccccc3c2)o1	/	/	5.0*	/	3
CSc1ccc(/C=C/C(=O)OCC(=O)N2CCCCCC2)cc1	-1	-3	3	0	/
CC1CCCC(NC(=O)c2cn(C)c3ccc(S(=O)(=O)N4CCCC4)cc3c2=O)C1C (stereo unspecified)	/	/	0	/	/
C#CCOCCOCCOCCNc1nc(N2CCOCC2)nc(N2CCN(C(=O)[C@H]([C@@H](C)O)n3cc(CCCCN)nn3)CC2)n1	0	-10	-1	-5	/
CN(C(=O)COC(=O)C12CC3CC(CC(Cl)(C3)C1)C2)c1ccccc1	7	0	-1	0	/
O=C(N/N=C\C=C\c1ccc2c(c1)OCO2)C1COc2ccccc2O1 (stereo unspecified)	-2	-11	4.8*	-3	3
CCOC(=O)CSC1=NC(=O)/C(=C\c2ccc(Cl)cc2)S1	1	3	5.2*	8	3
CCOC(=O)/C(C#N)=C1/C=CNC(=O)N1	2	-10	4.7*	-4	3
COC(=O)c1ccc2c(=O)[nH]c(CN3c4ccccc4CC3C)nc2c1 (stereo unspecified)	-2	3	1	1	/
CCCc1nnc(NC(=O)CCCN2C(=O)c3ccccc3C2=O)s1	-1	-4	0	1	/
CC/C(=C/c1sc2ccc(C)cc2[n+]1CCCS(=O)(=O)[O-])SC	/	/	4.8*	/	3
CC(C)N(C(=O)COC(=O)c1ccc(Cl)nc1)C(C)C	1	-9	1	-2	/
Cc1cccc(C(=O)N2CCN(c3ccccn3)CC2)c1	0	-1	-1	-2	/
CC(=O)c1ccc(N/N=C2/CCCNC2=O)cc1	1	-8	7.4*	-1	6.2*
O=C(N/N=C/c1cc(Br)c(O)c(Br)c1)C1CC1	0	-4	5.3*	8	4.6*
CSc1c(N(C)C)c(=O)c1=S	/	/	5.2*	/	4
CCOC(=O)c1sc(/N=C/N(C)C)nc1C	-2	-1	3	6	/
COc1ccc(/C=N/Nc2ccc(C(=O)O)cc2)c(OC)c1OC	0	-6	5.8*	-12	5.5*
Oc1oc(-c2ccco2)nc1C=Nc1cccc(Cl)c1	1	-9	1	-7	/
COc1ccccc1/C=C/C1=NC(=C\C=C/c2ccccc2)/C(=O)O1	-1	-6	6.4*	0	2
O=C(O)c1cccc(NC2=C(n3nnc4ccccc43)C(=O)c3ccccc3C2=O)c1	-1	0	32*	-16	28*
O=C(NN=Cc1cc(Br)c(O)c(Br)c1)c1ccccc1NS(=O)(=O)c1cccs1	-3	-7	6.1*	8	4
